# Data from ChEMBL document CHEMBL1129428 (J Med Chem, 1996).
# How the values were obtained:
# Rattus norvegicus [1] = assay: Compound was tested for anticonvulsant activity after Oral Administration into Rats by using MES screen test after 0.25h,dose 12.5 mg/kg; No activity was demonstarted; assay type: functional, organism-based; parameters: dose 12.5 mg/kg
# Method in brief: (§1)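 Rats received the compound orally. […] Rats were tested in the MES screen at 0.25, 0.5, 1, 2 and 4 h. Each value is the number of rats protected out of 4. The test followed NINDS procedures.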
# Rattus norvegicus [2] = assay: Compound was tested for anticonvulsant activity after Oral Administration into Rats by using MES screen test after 2h.,dose 12.5 mg/kg; number of rats out of four which were protected; assay type: functional; method in brief: as §1
# Mus musculus [3] = assay: Anticonvulsant activity after intraperitoneal injection into mice by using scPTZ screen test after 4 hr; assay type: functional
# Mus musculus [4] = assay: Anticonvulsant activity after intraperitoneal injection into mice measured in a maximal electroshock scree (MES) screen; assay type: functional
# Rattus norvegicus [5] = assay: Compound was tested for anticonvulsant activity after Oral Administration into Rats by using MES screen test after 4h,dose 12.5 mg/kg; No activity was demonstarted; assay type: functional, organism-based; parameters: dose 12.5 mg/kg; method in brief: as §1
# Mus musculus [6] = assay: Anticonvulsant activity after intraperitoneal injection into mice by using MES screen test after 0.5 hr; assay type: functional
# Rattus norvegicus [7] = assay: Compound was tested for anticonvulsant activity after Oral Administration into Rats by using MES screen test after 0.5h,dose 12.5 mg/kg; No activity was demonstarted; assay type: functional, organism-based; parameters: dose 12.5 mg/kg; method in brief: as §1
# Rattus norvegicus [8] = assay: Compound was tested for anticonvulsant activity after Oral Administration into Rats by using MES screen test after 1h,dose 12.5 mg/kg; number of rats out of four which were protected; assay type: functional; method in brief: as §1
# Rattus norvegicus [9] = assay: Compound was tested for anticonvulsant activity after Oral Administration into Rats by using MES screen test after 1h,dose 50 mg/kg; number of rats out of four which were protected; number of rats out of four which were protected; assay type: functional; method in brief: as §1
# Rattus norvegicus [10] = assay: Compound was tested for anticonvulsant activity after Oral Administration into Rats by using MES screen test after 4h,dose 50 mg/kg; number of rats out of four which were protected; assay type: functional; method in brief: as §1
# Mus musculus [11] = assay: Compound was tested for toxicity after intraperitoneal injection into mice using toxicity screen test; details: in vivo, ip
# Rattus norvegicus [12] = assay: Compound was tested for anticonvulsant activity after Oral Administration into Rats by using MES screen test after 0.5h,dose 50 mg/kg; number of rats out of four which were protected; assay type: functional; method in brief: as §1
# Mus musculus [13] = assay: Compound was tested for toxicity after intraperitoneal injection into mice by using toxicity screen test after 4 hr; assay type: organism-based; details: in vivo, ip
# Method in brief: (§2)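 Mice injected intraperitoneally at 30, 100 and 300 mg/kg and examined 0.5 and 4 h afterwards. Each entry is the minimum dose giving activity (MES protection, scPTZ protection, or rotorod failure for neurotoxicity) in half or more of the mice. Activity is called absent if nothing occurs at 300 mg/kg.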
# Rattus norvegicus [14] = assay: Compound was tested for anticonvulsant activity after Oral Administration into Rats by using MES screen test after 0.25h,dose 50 mg/kg; No activity was demonstarted; assay type: functional, organism-based; parameters: dose 50 mg/kg; method in brief: as §1
# Mus musculus [15] = assay: Compound was tested for anticonvulsant activity after intraperitoneal injection into mice by using scPTZ screen test after 0.5 hr; assay type: functional; details: ip; method in brief: as §2
# [16] = Compound was tested for […] after intraperitoneal injection into mice by using neurotoxicity screen test after 2 hr; assay type: organism-based; details: mouse, in vivo, ip
# Method in brief: (§3)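 Quantitative intraperitoneal mouse testing in the MES, scPTZ or rotorod neurotoxicity screens at the peak time given for each compound (0.25–2 h). ED50 or TD50 reported in mg/kg with 95% CI and slope (SE).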
# Mus musculus [17] = assay: Compound was tested for anticonvulsant activity after intraperitoneal injection into mice by using MES screen test after 0.5 hr; assay type: functional; details: ip; method in brief: as §2
# Rattus norvegicus [18] = assay: Compound was tested for anticonvulsant activity after Oral Administration into Rats by using MES screen test after 2h,dose 50 mg/kg; number of rats out of four which were protected; assay type: functional; method in brief: as §1
# Mus musculus [19] = assay: Anticonvulsant activity after intraperitoneal injection into mice by using scPTZ screen after 0.5 hr; assay type: functional
# [20] = Compound was tested for toxicity after intraperitoneal injection into mice by using neurotoxicity screen test after 4 hr; assay type: organism-based; details: mouse, in vivo, ip; method in brief: as §2
# Mus musculus [21] = assay: Compound was tested for anticonvulsant activity after intraperitoneal injection into mice by using scPTZ screen test after 4 hr; assay type: functional; details: ip; method in brief: as §2
# Rattus norvegicus [22] = assay: Compound was tested for anticonvulsant activity after Oral Administration into rat by using MES screen test at 4 hr; assay type: functional
# Method in brief: (§4)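 Rats dosed orally, typically at 50 mg/kg first, then mostly 12.5 mg/kg (some compounds at 30 mg/kg), and tested by maximal electroshock. Four rats per compound, scored at 0.25, 0.5, 1, 2 and 4 h as the number of rats protected out of 4.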
# Rattus norvegicus [23] = assay: Compound was tested for anticonvulsant activity after Oral Administration into Rats by using MES screen test after 2h,dose 12.5 mg/kg; number of rats out of four which were protected; assay type: functional; method in brief: as §1
# Mus musculus [24] = assay: Toxicity after intraperitoneal injection into mice by using toxicity screen test after 0.5 hr; assay type: organism-based; details: in vivo, ip; method in brief: as §2
# Rattus norvegicus [25] = assay: Compound was tested for anticonvulsant activity after Oral Administration into Rats by using MES screen test after 4h,dose 12.5 mg/kg; number of rats out of four which were protected; assay type: functional; method in brief: as §1
# Mus musculus [26] = assay: Compound was tested for anticonvulsant activity after intraperitoneal injection into mice by using MES screen test after 4 hr; assay type: functional; details: ip; method in brief: as §2
# [27] = Compound was tested for toxicity after oral administration in rat by using neurotoxicity screen test after 0.25-24 hr; assay type: organism-based; details: in vivo
# Method in brief: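 Rat neurotoxicity after oral dosing, observed at 0.25, 0.5, 1, 2, 4, 6, 8 and 24 h (8 h omitted for one compound).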
# Mus musculus [28] = assay: Compound was tested for anticonvulsant activity after intraperitoneal injection into mice by using scPTZ screen test after 1 hr; assay type: functional; details: ip; method in brief: as §3
# Rattus norvegicus [29] = assay: Compound was tested for anticonvulsant activity after Oral Administration into rat by using MES screen test after 2 hr; assay type: functional; method in brief: as §4
# Mus musculus [30] = assay: Compound was tested for anticonvulsant activity after intraperitoneal injection into mice by using MES screen test at 1 hr; assay type: functional; details: ip; method in brief: as §3
# Mus musculus [31] = assay: Anticonvulsant activity after intraperitoneal injection into mice by using MES screen test after 0.25 hr; assay type: functional
# [32] = Compound was tested for toxicity after intraperitoneal injection into mice by using neurotoxicity screen test after 0.25 hr; details: mouse, in vivo, ip
# Mus musculus [33] = assay: Compound was tested for anticonvulsant activity after intraperitoneal injection into mice by using scPTZ screen test after 0.25 hr; assay type: functional; details: ip; method in brief: as §3
# [34] = Compound was tested for toxicity after oral administration in rat by using neurotoxicity screen test after 0.5 hr; details: in vivo
# [35] = Compound was tested for toxicity after intraperitoneal injection into mice by using neurotoxicity screen test after 0.5 hr; details: mouse, in vivo, ip
Structure (SMILES),Activity (Rattus norvegicus [1]),Dose (Mus musculus [3]),Dose (Mus musculus [4]),Dose (Mus musculus [6]),Activity (Rattus norvegicus [7]),Activity (Rattus norvegicus [8]),Dose (Mus musculus [13]),Dose (Mus musculus [19]),TD50 at 4 h [20],Activity (Rattus norvegicus [23]),Dose (Mus musculus [24]),Activity (Rattus norvegicus [25]),TD50 [27],ED50 (Mus musculus [28]),further results
NC(=O)N/N=C\c1ccc(OCc2ccccc2)cc1,No activity,100 mg/kg,300 mg/kg,300 mg/kg,No activity,1,–,–,–,–,–,–,–,–,Activity (Rattus norvegicus [2]): 1; Activity (Rattus norvegicus [5]): No activity
NC(=O)N/N=C\c1ccc(Oc2cccc(Cl)c2)cc1,–,300 mg/kg,100 mg/kg,30 mg/kg,–,–,100 mg/kg,30 mg/kg,–,–,–,–,–,–,Activity (Rattus norvegicus [9]): 4; Activity (Rattus norvegicus [10]): 4; Dose (Mus musculus [11]): 300 mg/kg; Activity (Rattus norvegicus [12]): 4; Activity (Rattus norvegicus [14]): No activity; ED50 (Mus musculus [15]): 41.2 mg/kg; TD50 at 2 h [16]: 64.5 mg/kg; ED50 (Mus musculus [17]): 27.7 mg/kg; Activity (Rattus norvegicus [18]): 4
CC(C)(C)c1ccc(Oc2ccc(/C=N\NC(N)=O)cc2)cc1,No activity,100 mg/kg,30 mg/kg,100 mg/kg,No activity,4,100 mg/kg,–,106 mg/kg,4,100 mg/kg,4,> 500 mg/kg,–,ED50 (Mus musculus [21]): > 150 mg/kg; ED50 (Rattus norvegicus [22]): 1.68 mg/kg; ED50 (Mus musculus [26]): 8.87 mg/kg
Cc1ccc(Sc2ccc(/C=N/NC(N)=O)cc2)cc1,No activity,100 mg/kg,30 mg/kg,30 mg/kg,No activity,4,100 mg/kg,100 mg/kg,197 mg/kg,4,300 mg/kg,4,> 500 mg/kg,> 300 mg/kg,ED50 (Rattus norvegicus [29]): 3.65 mg/kg; ED50 (Mus musculus [30]): 9.46 mg/kg
CCCC(CCC)C(=O)O [VALPROIC ACID],–,–,–,–,–,–,–,300 mg/kg,–,–,–,–,–,–,ED50 (Mus musculus [31]): 287 mg/kg; TD50 at 0.25 h [32]: 483 mg/kg; ED50 (Mus musculus [33]): 209 mg/kg; TD50 at 0.5 h [34]: 859 mg/kg
O=C1NC(=O)C(c2ccccc2)(c2ccccc2)N1 [PHENYTOIN],–,–,30 mg/kg,30 mg/kg,–,–,100 mg/kg,–,–,–,100 mg/kg,–,> 500 mg/kg,> 50 mg/kg,TD50 at 0.5 h [35]: 41.2 mg/kg
